Assay results taken from publication PMC10073089 (European Journal of Medicinal Chemistry, 2023).

What was measured:
[1] = Pharmacokinetic study in ICR; format: in vivo, mice; conditions: for improvement in plasma exposure (AUClast) compared to niclosamide: ICR (CD-1) mice, oral 30 mg/kg; for conversion of prodrug to parent compound 21: mice plasma after single-dose administration
Method in brief: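 Mice (N = 3 per group) fasted 12 h before dosing. Test compound given in DMSO/0.5% HMPC (5/95, v/v), 30 mg/kg orally or 2.5 mg/kg intravenously. Femoral-vein blood taken at 0.25, 0.5, 1, 2, 4, 8 and 24 h. […] analysed by LC-MS/MS for prodrug and parent. Mole correction applied for prodrug dosing; AUClast derived.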

BECN1 = experiment: Western blot assay, BECN1; format: cell-based; conditions: Vero-E6 cells
[2] = Metabolic stability in mouse liver microsomes; format: in vitro ADME; conditions: pH 7.4
Method in brief: (§1)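 Microsomes at 0.33 mg/mL final in 0.1 M Tris pH 7.4 with 5 mM MgCl2, 0.01% DMSO and 0.005% BSA. Test compound at 1 μM final. Preincubated 10 min at 37 °C, then started with NADPH (1 mM final). Aliquots taken at 0, 7, 17, 30 and 60 min and quenched with cold methanol. After centrifugation, parent compound quantified by LC-MS/MS; half-life reported in min.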

SKP2 = experiment: Western blot assay, SKP2 level in Vero-E6 cells; format: cell-based; conditions: 16 h
[3] = Metabolic stability in human liver microsomes; format: in vitro ADME; conditions: pH 7.4
Method in brief: as §1

Sub-acute toxicity study = format: in vivo, ICR mice
Method in brief: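 Male mice of 18–20 g in four groups of ten: one control group and three oral groups at 50, 100 and 200 mg/kg, dosed once daily for ten days. Body weight, food intake and behaviour checked daily. Animals fasted before dissection. Heart, liver, spleen, lung, kidney and administration site collected for organ weight and histology.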

Row | SMILES | improvement in plasma exposure (AUClast) compared to niclosamide [1] [fold] | levels of BECN1 (BECN1; 10 μM, vs control group) | half-life at 1 µM [2] [min] | level of SKP2 (SKP2) | half-life at 1 µM [3] [min] | conversion of prodrug to parent compound 21 [1] | also measured
1 | O=C(Nc1ccc(C(F)(F)F)cc1)c1cc(Cl)c(F)cc1O [Compound 19, 5-Chloro-4-fluoro-2-hydroxy-N-(4-(trifluoromethyl)phenyl)benzamide] | 3.19 | – | – | – | – | – | –
2 | O=C(Nc1ccc(OC(F)(F)F)cc1)c1cc(Cl)c(F)cc1O [Compound 21, 5-Chloro-4-fluoro-2-hydroxy-N-(4-(trifluoromethoxy)phenyl)benzamide] | 10.84 | higher than the control group | 22.6 | reduced | 120 | – | levels of BECN1 (BECN1; 3 μM and 1 μM): slightly increased; tolerability (Sub-acute toxicity study; ICR mice, oral dosage up to 200 mg/kg, ten days): well tolerated; changes in body weight, organ weight, or tissue histology (Sub-acute toxicity study; male ICR mice, 50, 100, 200 mg/kg once a day for ten days): No significant changes; mortality (Sub-acute toxicity study; male ICR mice, 50, 100, 200 mg/kg once a day, 10 days observation): No mortality
3 | CC(C)C(=O)Oc1cc(F)c(Cl)cc1C(=O)Nc1ccc(OC(F)(F)F)cc1 [Compound 24, 4-Chloro-5-fluoro-2-((4-(trifluoromethoxy)phenyl)carbamoyl)phenyl isobutyrate] | – | – | – | – | – | rapidly hydrolyze to compound 21 | –
4 | CC(=O)Oc1cc(F)c(Cl)cc1C(=O)Nc1ccc(OC(F)(F)F)cc1 [Compound 25, 4-Chloro-5-fluoro-2-((4-(trifluoromethoxy)phenyl)carbamoyl)phenyl acetate] | – | – | – | – | – | rapidly hydrolyze to compound 21 | –
5 | C[C@H](N)C(=O)Oc1cc(F)c(Cl)cc1C(=O)Nc1ccc(OC(F)(F)F)cc1.Cl [Compound 26, 4-Chloro-5-fluoro-2-((4-(trifluoromethoxy)phenyl)carbamoyl)phenyll-alaninate monohydrochloride] | – | – | – | – | – | barely transforms to parent compound 21 | –
6 | O=C(Nc1ccc([N+](=O)[O-])cc1Cl)c1cc(Cl)ccc1O [NIC, niclosamide, reference compound] | – | higher than the control group | 5.86 | reduced | 13.3 | – | –
